CHT PAM = CHT positive allosteric modulators, primary screen, cell-based, membrane potential dye, choline EC20; 310,000 tested, 0.49% active; B-score at 10 µM; CHT-expressing cells; stronger effect = higher value; LV-AA mutant CHT in HEK293 cells; High affinity choline transporter 1 (Homo sapiens), Q9GZV3; AID 488977, 2010;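 active means initial fluorescence not abnormally high and integrated response B-score, plate-corrected, over 3 SD above library mean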
Target sequence (Q9GZV3 whole entry, looked up): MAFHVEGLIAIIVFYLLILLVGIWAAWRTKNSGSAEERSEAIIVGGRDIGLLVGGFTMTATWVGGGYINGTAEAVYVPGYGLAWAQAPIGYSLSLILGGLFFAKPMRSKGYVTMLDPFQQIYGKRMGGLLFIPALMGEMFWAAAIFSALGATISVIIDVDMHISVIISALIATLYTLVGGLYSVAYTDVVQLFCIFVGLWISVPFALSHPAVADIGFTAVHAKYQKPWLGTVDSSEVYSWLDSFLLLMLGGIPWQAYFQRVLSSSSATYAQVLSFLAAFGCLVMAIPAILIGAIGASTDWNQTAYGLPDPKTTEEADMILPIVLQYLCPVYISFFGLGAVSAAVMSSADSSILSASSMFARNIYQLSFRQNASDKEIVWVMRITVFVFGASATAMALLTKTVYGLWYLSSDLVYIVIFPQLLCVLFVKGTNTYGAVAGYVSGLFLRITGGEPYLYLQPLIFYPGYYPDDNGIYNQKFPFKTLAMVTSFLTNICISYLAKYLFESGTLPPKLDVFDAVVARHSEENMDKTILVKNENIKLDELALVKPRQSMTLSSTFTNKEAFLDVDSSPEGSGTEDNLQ
CHT block = inhibitors of human choline transporter CHT. High affinity choline transporter 1 (Homo sapiens), Q9GZV3. CHT-expressing cells, membrane potential dye, choline response; stronger effect = lower value. B-score at 10 µM. 310,000 tested, 0.86% active. AID 488975, 2010;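 active means B-score over 3 SD under the library average, and starting fluorescence ratio not unusually high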;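 further: choline stimulus applied at its EC90 after an EC20 pre-addition; B-score computed on integrated fluorescence ratio after choline addition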
Cl transport mod = KCC2 cotransporter modulators, thallium flux, primary screen, cell-based, HEK293 KCC2, FluoZin-2 fluorescence, MLSMR | 190,000 tested, 2.2% active | B-score of Tl+ flux slope (higher = more flux/activation; lower = inhibition) at 10 µM | Solute carrier family 12 member 5 (Homo sapiens), Q9H2X9 | KCC2 cells, thallium flux FluoZin-2 fluorescence;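 active means thallium flux slope and its plate-corrected score both differing from the plate sample mean at a set confidence after two filtering rounds, in either direction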;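 further: slope of fluorescence scaled to starting intensity during 10 to 20 s after thallium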
Rad51 HR inh = human RAD51 strand exchange inhibitors, primary screen, biochemical, fluorescence | DNA repair protein RAD51 homolog 1 (Homo sapiens), Q06609 | hRad51 DNA strand exchange, fluorescence dequenching | inhibition, % at 10 µM | 200,000 tested, 0.085% active | AID 1385, 2008;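 active means inhibition above 40% at the single screening dose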;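 further: 0% = DMSO control wells and 100% = blanks with heterologous ssDNA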
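Material: Human Rad51 nucleoprotein filaments preassembled on unlabelled ssDNA | Also added: Labelled 47-mer dsDNA for strand exchange | Dosing: Single dose, 10 µM final compound | Schedule: 30-min compound preincubation and 15-min exchange, both room temperature | Technique: Fluorescence dequenching at 485/520 nm | Measure: Percent inhibition relative to plate controls and blanks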
CHT act confirm = CHT activators, confirmation, cell-based, membrane potential dye, duplicate; shares compounds with CHT PAM; CHT-expressing cells, membrane potential dye fluorescence (FDSS); % of choline EC20–EC90 response window; HEK293 expressing CHT LV-AA mutant; choline added at its EC20; activation, % at 10 µM; 2,500 tested, 91% active; AID 504833, 2011;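 active means primary screen active, with duplicate mean activation above negative control mean plus 3 SD, cut at about 11% in these data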
HEK293 MP dye = membrane potential response in parental HEK293 cells, counter-screen for CHT activator project, cell-based, membrane potential dye; shares compounds with CHT PAM; membrane potential dye fluorescence (FDSS); measured after EC20 choline addition; ratio readout change at 10 µM, hits read low; 2,500 tested, 62% active;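 active means duplicate-averaged ratio beyond 3 SD from buffer wells, up or down, though filed actives are nearly all decreases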
Numbers without * were called inactive; i = inactive; · = no result shown. An excerpt weighted towards active compounds, which were near 2.6% of everything screened.

SMILES | CHT PAM | CHT block | Cl transport mod | Rad51 HR inh | CHT act confirm | HEK293 MP dye
Cc1ccc(-n2cc(CNCCCn3ccnc3C)c(-c3ccc(F)cc3)n2)cc1 | i | i | · | · | 31.8* | -32.1*
CC1CC(C)CN(c2ccc(C(=O)NCc3ccc4c(c3)OCO4)cc2[N+](=O)[O-])C1 (stereo unspecified) | i | i | · | -3.5 | · | ·
O=C(Nc1ccccc1)c1ccc[n+](Cc2ccc([N+](=O)[O-])cc2)c1 | i | i | 0.379 | -0.2 | 41.9* | -31.8*
Cc1cc(C)c(S(=O)(=O)N2CCCC(C(=O)NC3CC3)C2)c(C)c1 (stereo unspecified) | i | i | · | · | · | ·
c1cnc2c(c1)ccc1cccnc12 | 6.63* | i | 0.103 | 9.1 | 61.9* | -105*
CC(C)Nc1ccc(C(CC(N)=O)NC(=O)c2ccc(Br)cc2)cc1[N+](=O)[O-] (stereo unspecified) | i | i | 0.0111 | 5.6 | · | ·
CCOC(=O)c1c(-c2ccccc2)csc1NC(=O)CSc1ccccc1 | i | i | -0.0641 | 6.0 | · | ·
COc1cc(-c2nc3ccccn3c2NCc2ccccc2)ccc1SC1CCCCC1 | i | i | · | · | · | ·
COc1ccc(CCNC(=O)C(=O)NCC2CCCN2S(=O)(=O)c2cc(C)ccc2C)cc1 (stereo unspecified) | i | i | · | · | · | ·
O=C(COc1ccc([N+](=O)[O-])cc1)N(Cc1ccccc1)Cc1ccccc1 | i | i | 0.0125 | -0.9 | 24.1* | i
CCc1noc(C)c1C(=O)Nc1ccc(C#N)cc1 | i | i | · | · | · | ·
Cc1cc(C)nc(SCc2cn3c(C)cccc3n2)n1 | 6.84* | i | 0.477 | · | 44.3* | -53.2*
Cc1cc(NC(=O)CSCC(=O)Nc2ccccc2N2CCCCC2)no1 | i | i | · | · | · | ·
CCC(C)c1ccccc1N1CC(C(=O)Nc2ccccc2N2CCCC2)CC1=O (stereo unspecified) | i | i | · | · | 29.2* | i
CCCC(c1nnnn1C(C)(C)CC)N1CCN(C2CCCC2)CC1 (stereo unspecified) | 8.41* | i | · | 12.7 | 51.2* | i
CCCn1c(C)cc(=O)c2cc(NC(=O)c3cnccn3)ccc21 | i | i | -0.541 | 2.7 | 40.8* | -79.9*
CC(=O)O[C@@H]1[C@@H](OC(C)=O)[C@H](n2ccc3cc([N+](=O)[O-])ccc32)OC[C@@H]1OC(C)=O | i | i | -0.867 | -4.8 | · | ·
C=CCN(C(=O)CC(NC(C)=O)c1ccccc1)c1nc(-c2ccc(S(C)(=O)=O)cc2)cs1 (stereo unspecified) | i | i | · | · | · | ·
O=C(NC1CCCCC1)C(c1ccc(F)cc1)N(C(=O)c1cccs1)c1ccc2c(c1)OCO2 (stereo unspecified) | i | i | · | 0.2 | · | ·
O=C(NC(=S)NNC(=O)c1ccco1)c1ccccc1 | i | i | · | · | · | ·
COc1cc(Br)cc(C=Nc2cccc(C(F)(F)F)c2)c1O | i | i | -1.37 | 1.1 | · | ·
CC(C)(C)n1nc2c(c1NC(=O)c1cc(Cl)ccc1[N+](=O)[O-])CS(=O)(=O)C2 | 7.17* | i | · | · | 39.3* | i
Cc1sc2nc(CN3CCCC3)nc(NCc3ccncc3)c2c1C | 6.32* | i | 0.76 | 4.3 | 32.5* | -34*
Cc1noc(NS(=O)(=O)c2ccc(NC(=O)c3cc(=O)c4ccccc4o3)cc2)c1C | i | i | · | · | · | ·
CN(C)n1cnc2ccsc2c1=O | i | i | -0.64 | -11.2 | · | ·
CC(=O)COc1ccccc1OC(=O)c1ccco1 | i | i | 0.627 | -0.4 | -0.5 | i
Cc1ccc(Oc2ccccc2NC(=O)CSCC(=O)Nc2cc(C)on2)cc1 | i | i | · | · | 0.1 | i
Cc1ccc(S(=O)(=O)N2CCOCC2)cc1NC(=O)CNC1CCCC1 | i | i | 0.93 | · | · | ·
CN(C)c1cc(NC(=O)CN2CCOCC2)c2ccccc2n1 | 6.74* | i | 0.707 | 0.1 | 33.2* | -44.6*

Compound activity (PubChem)
